Screening data deposited in PubChem by several laboratories.
This is a sample that favours compounds with a hit; in the whole collection about 7.9% have one here.
D1 mod = allosteric modulators of human D1 dopamine receptor; P21728; HEK293 D1, CRE-luciferase, dopamine EC30 potentiation; actives deviate in either direction; B-score at 10 µM; 58,000 compounds, 5.9% hits; AID 641;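 active means luminescence count or its row- and column-corrected plate score outside the 99.7% band of the plate's sample wells, on either side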
Target sequence (P21728 whole entry, looked up): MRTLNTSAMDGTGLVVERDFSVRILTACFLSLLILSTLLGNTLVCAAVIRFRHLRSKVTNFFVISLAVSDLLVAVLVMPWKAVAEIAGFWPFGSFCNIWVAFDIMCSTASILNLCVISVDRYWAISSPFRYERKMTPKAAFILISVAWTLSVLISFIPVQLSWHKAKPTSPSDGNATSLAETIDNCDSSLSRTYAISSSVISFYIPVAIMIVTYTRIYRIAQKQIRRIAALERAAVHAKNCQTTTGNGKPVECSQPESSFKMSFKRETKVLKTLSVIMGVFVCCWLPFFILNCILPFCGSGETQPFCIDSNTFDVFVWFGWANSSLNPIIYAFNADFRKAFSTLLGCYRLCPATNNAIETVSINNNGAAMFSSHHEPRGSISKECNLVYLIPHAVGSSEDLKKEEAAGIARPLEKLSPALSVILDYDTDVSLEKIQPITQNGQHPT
SF1 activator = activates the human nuclear receptor SF-1; Q13285; CHO-K1 Gal4-SF-1 LBD luciferase reporter; % increase over DMSO SF-1-specific signal; activation, % at 10 µM; 65,000 compounds, 1.9% hits;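 active means activation above the mean activation of all tested compounds plus 3 SD, cut at about 50% in these data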
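Test system: CHO-K1 cells with Gal4–hSF-1 LBD chimera plus Gal4-driven luciferase; Input: 4,000 cells/well; Compound: 10 µM only; Times: 20 h compound treatment, 37 °C; Measured by: steady-glow luciferase luminescence, read after 15 min reagent incubation; Measure: percent activation versus DMSO; Control set: DMSO and mock-transfected background; Replicates: one test per compound.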
JNK3 blocker = inhibitors of human JNK3 kinase; P53779; purified JNK3 kinase activity, HTS; inhibition, % at 8 µM; 60,000 compounds, 0.61% hits; in the data active means inhibition above about 17%;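 further: 0% = DMSO and 100% = reference inhibitor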
RORA act = activators of human nuclear receptor RORA | P35398 | CHO-K1 Gal4-RORA LBD luciferase reporter, luminescence; percent increase over mock-subtracted basal signal | activation, % at 10 µM | 65,000 compounds, 1.5% hits;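 active means activation above the mean of all tested compounds plus 3 SD, cut at about 49% in these data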;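 further: 0% = DMSO-treated RORA cells and 100% = added signal equal to DMSO minus mock-transfected cells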
HEK293 NFkB inh = lowers PMA/ionomycin-induced NF-kB signal in HEK293 cells | 62,000 compounds, 0.21% hits | inhibition, % at 3 µM | HEK-293 NF-kB luciferase reporter, luminescence;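 active means inhibition above the mean of all tested compounds plus 3 SD, cut at about 40% in these data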;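 further: 0% = stimulated DMSO wells and 100% = 10 µM reference inhibitor 5653914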
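System – HEK-293 cells with stable firefly luciferase reporter driven by four HIV NF-kB elements · Doses – one dose, 3 µM · Schedule – 1 h compound pre-incubation, 16 h PMA/ionomycin at 37 °C · Technique – luminescence from luciferase substrate reagent · Measure – percent inhibition normalized per plate to DMSO and reference-inhibitor controls · Replicates – tested once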
An asterisk follows results filed as active; x = no result shown.

SMILES	D1 mod	SF1 activator	JNK3 blocker	RORA act	HEK293 NFkB inh
Cn1ccnc1SCC(=O)NC12CC3CC(CC(C3)C1)C2	-1	2	x	7	19
O=C(OCCN1C(=O)c2ccccc2C1=O)c1cccc(OC(F)F)c1	-0.84	4	2	-6	12
O=C(COC(=O)c1ccc[nH]c1=O)NCC1CCCO1 (stereo not given)	0.19	-31	-2	4	8
Cc1cccnc1NC(=O)Nc1ccc(F)cc1	-2.4*	98*	10	46	-5
CC(C)(C)OC(=O)N1CCOCCOCCN(C(=O)OC(C)(C)C)CCOCCOCC1	-0.47	-11	-11	-10	9
CC1CCc2cc(F)ccc2N1C(=O)CN1C(=O)c2ccccc2C1=O (stereo not given)	1.7	-20	-1	-30	19
COc1cc(CC(=O)Nc2nccs2)cc(OC)c1OC	-0.51	-14	23*	-6	1
O=C(Nc1ccc2c(c1)OCO2)c1cc(C2CC2)on1	-2.7	49	0	60*	-39
NC(=O)C1CCN(C(=O)CN(c2cccc(C(F)(F)F)c2)S(=O)(=O)c2ccccc2)CC1	-2.3*	-13	2	4	14
Cc1cc(NC(=O)Cn2cc(C(F)(F)F)cc(Cl)c2=O)no1	1.5	-1	-3	15	16
O=C(CC(C(=O)N1CCc2ccccc21)n1ccnc1)N1CCc2ccccc2C1 (stereo not given)	0.028	-8	-7	-13	1
Cc1ccc(NC(=O)c2cc(N(C)C)ccc2[P+](=O)O)cc1	0.043	14	x	69*	7
Cc1cc(NC(=O)c2noc3c2CCCCC3)no1	-1.2	39	-3	58*	4
COc1cccc(-c2nn(-c3ccccc3)cc2C(=O)NCC(=O)O)c1	-0.064	0	-2	-19	4
CCCCSc1nsc(NC(C)=O)n1	-1.4	49	2	56*	-36
CN(C)C=NC(=O)/C(C#N)=C1\CCc2ccccc2N1	0.62	12	47*	13	5
COc1ccc(-c2cn3c(C)c(C(=O)NC(C)(C)C)sc3n2)cc1	1.1	48	-2	56*	-19
Fc1ccc(-c2cc(C(F)(F)F)nc(N3CCCCC3)n2)cc1	x	16	x	8	3
Cc1noc(C)c1C(=O)Nc1sc(C)c(C)c1C#N	0.0035	-1	2	-14	5
CC12CCC(C(=O)n3c1nc1ccccc13)C2(C)C (stereo not given)	0.026	0	2	8	4
Clc1nc2sccn2c1/C=N/n1cnc2ccccc21	2.7	40	x	52*	-7
O=C(NC1CCCCC1)c1ccc(CNc2ccccc2)o1	1.7	-8	-2	0	8
CCOC(=O)CNc1c(-c2ccc(O)cc2)nc2ccc(Cl)cn12	-4.4*	25	-4	28	25
O=C(CNC(=O)Cn1ccc2ccccc2c1=O)NCCCN1CCCCCC1	-0.038	19	x	-10	-1
COCCNc1oc(-c2ccccc2Cl)nc1C#N	4	-13	3	0	-6
SMILES	D1 mod	SF1 activator	JNK3 blocker	RORA act	HEK293 NFkB inh
Cc1[nH]nc2c1C(c1ccccc1F)CC(=O)N2 (stereo not given)	0.29	14	8	10	3
CC(=O)N1CCc2cc(S(=O)(=O)NC(CC(C)C)C(=O)Nc3cc(C)ccn3)ccc21 (stereo not given)	-4*	-3	1	12	20
COc1ccc(N(CC(=O)O)S(=O)(=O)c2ccc(OC)c(OC)c2)cc1	-1.2	x	x	x	x
CCC(C)Oc1ccccc1C1CC(=O)NC2=C1C(=O)CCC2 (stereo not given)	0.4	-5	-6	-7	9
COc1cc(OC)c(OC)cc1CN1CCN(c2ccccc2OC)CC1	-3.7*	-9	0	2	0
O=c1oc2ccccc2n1CCn1c2ccccc2c2nc3ccccc3nc21	-0.36	-18	-3	-3	14
COc1ccc(CNC(=O)C2CCCN2S(=O)(=O)c2ccccc2)cc1 (stereo not given)	x	7	2	-12	21
CC(=O)N1CCN(CC(=O)Nc2c(Cl)cc(Cl)cc2Cl)CC1	-0.018	-8	-1	7	4
C=CCn1c(-c2ccccc2)c[nH]c1=S	-0.91	53*	5	6	-14
CCn1c2ccccc2c2nnc(SCC(=O)NCCOC)nc21	0.98	7	2	-16	2
CCc1cc2c(=O)c(-c3cscn3)coc2cc1O	-0.5	31	-1	2	x
Cc1cc(C(=O)Nc2nc3c(s2)CCCC3)no1	-3.8*	4	3	4	-27
COc1cccc(-c2noc(-c3cccnc3)n2)c1	-2.1	22	-5	86*	-28
O=C(Nc1ncnc2c1ncn2C1OC(COC(=O)c2ccccc2)C(F)C1O)c1ccccc1 (stereo not given)	0.58	-5	4	-8	21
N#CC1=C(N)OC2=C(C(=O)CCC2)C1Cc1ccccc1 (stereo not given)	0.082	-22	-4	3	18
CCCOC(=O)c1sc2nc3c(cc2c1N)C(=O)CCC3	-1	60*	4	35	-22
CCc1ccc2nc(NC(=O)c3cc(C)on3)sc2c1	0.49	117*	-14	69*	-4
CC1=C(C(=O)OCC2CCCO2)C(c2ccc(C)o2)C2=C(CC(c3ccc(F)cc3)CC2=O)N1 (stereo not given)	-3.1*	15	-9	-11	-11
CN(C)c1nc(N2CCCCC2)nc(N2CCCCC2)n1	x	1	1	3	8
Cc1ccc(C(C(=O)NCc2ccco2)N(CCc2ccccc2)C(=O)Cn2nnc3ccccc32)o1 (stereo not given)	-4.3*	-10	2	5	-1
O=C(Cc1ccc(Br)cc1)c1ccc(O)cc1O	0.17	84*	4	37	-15
Fc1cccc(Cl)c1Cn1nnc(-c2ccc3c(c2)OCO3)n1	0.058	70*	0	56*	-27
O=C(NCCC1=CCCCC1)c1ccc(CN2CCOCC2)cc1	-1.3	40	5	96*	-24
O=C(CCS(=O)(=O)c1ccc(Cl)cc1)N1CCN(S(=O)(=O)c2cccs2)CC1	-0.48	-2	3	-5	14
CCc1nc2oc3cc(OC)ccc3c(=O)c2c(=O)n1-c1ccccc1	-0.2	8	-8	24	0
SMILES	D1 mod	SF1 activator	JNK3 blocker	RORA act	HEK293 NFkB inh
CCc1cc2c(=O)c(-c3cscn3)coc2cc1OC	-0.42	39	-7	52*	-10
Cc1ccc(-n2c(SCc3ccc(C#N)cc3)nnc2-c2ccccn2)cc1	-4*	-19	2	20	5
CCCCNc1ncnc2c1cnn2-c1ccc(Cl)cc1	-2	90*	-1	109*	-16
Cc1ccc(NC2=CC(=O)CC(c3ccco3)C2)c(N)c1 (stereo not given)	0.63	58*	-9	50*	13
CCCc1noc2c1/C(=N\O)CC(CC(C)SCC)C2 (stereo not given)	2	-21	-2	0	10
Cc1cc(C(=O)NCc2ccc(S(N)(=O)=O)cc2)cs1	-1.2	-6	14	0	4
Clc1ccc2nc(N3CCCCC3)[nH]c2c1	-5*	36	0	14	-40
